Measured values: ChEMBL document CHEMBL1149770, “Synthesis and antimicrobial studies of novel dichlorofluorophenyl containing aminotriazolothiadiazines” (2008)
≈ marks a conversion by molar mass, not a printed value.

Experiments:
Staphylococcus aureus [1] = experiment: Antibacterial activity against Staphylococcus aureus ATCC 25923 after 24 hrs by broth dilution technique; type: functional; settings: ATCC 25923, 24 h
Procedure, shortened: (§1)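 MIC by broth dilution in nutrient broth with logarithmic serial twofold dilutions of compound. Inoculum approx. 5×10^5 c.f.u actively dividing bacteria. Incubated 24 h at 37 °C, growth monitored visually and spectrophotometrically. MIC taken as the lowest concentration (highest dilution) arresting growth. Ciprofloxacin reference.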

Staphylococcus aureus [2] = experiment: Antibacterial activity against Staphylococcus aureus ATCC 25923 assessed as inhibition zone diameter after 24 hrs […]; type: functional
Procedure, shortened: (§2)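 Disc diffusion on nutrient agar. Inoculum 1-2 × 10^7 c.f.u/ml (0.5 McFarland) spread over the plate surface. Sterile 6.25 mm filter-paper discs soaked in a known concentration of compound. Solvent and growth controls included. Plates incubated inverted 24 h at 37 °C, then inhibition zone diameter measured in mm. Ciprofloxacin reference.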

Escherichia coli = experiment: Antibacterial activity against Escherichia coli ATCC 25922 after 24 hrs by broth dilution technique; type: functional; settings: ATCC 25922, 24 h; procedure, shortened: as §1
Pseudomonas aeruginosa [3] = experiment: Antibacterial activity against Pseudomonas aeruginosa ATCC 27853 after 24 hrs by broth dilution technique; type: functional; settings: ATCC 27853, 24 h; procedure, shortened: as §1
Pseudomonas aeruginosa [4] = experiment: Antibacterial activity against Pseudomonas aeruginosa ATCC 27853 assessed as inhibition zone diameter after 24 hrs […]; type: functional; procedure, shortened: as §2
Klebsiella pneumoniae [5] = experiment: Antibacterial activity against Klebsiella pneumoniae after 24 hrs by broth dilution technique; type: functional; procedure, shortened: as §1
Klebsiella pneumoniae [6] = experiment: Antibacterial activity against Klebsiella pneumoniae assessed as inhibition zone diameter after 24 hrs […]; type: functional; procedure, shortened: as §2
Streptococcus pyogenes [7] = experiment: Antibacterial activity against Streptococcus pyogenes after 24 hrs by broth dilution technique; type: functional; procedure, shortened: as §1
Candida albicans [8] = experiment: Antifungal activity against Candida albicans after 48 hrs […]; type: functional
Candida albicans [9] = experiment: Antifungal activity against Candida albicans assessed as inhibition zone diameter […] by agar dilution method; type: functional
Procedure, shortened: (§3)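 Compounds in DMSO placed in punched wells on Sabouraud agar (peptone, glucose, agar, pH 5.7) lawned with saline spore suspension. Plates pre-dried 1 h at 37 °C. Controls in triplicate, incubation at 37 °C for 3-4 days, then inhibition zone diameter read in mm. Amphotericin B reference.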

Aspergillus flavus [10] = experiment: Antifungal activity against Aspergillus flavus after 48 hrs […]; type: functional
Aspergillus flavus [11] = experiment: Antifungal activity against Aspergillus flavus assessed as inhibition zone diameter […] by agar dilution method; type: functional; procedure, shortened: as §3
Aspergillus fumigatus [12] = experiment: Antifungal activity against Aspergillus fumigatus after 48 hrs […]; type: functional
Aspergillus fumigatus [13] = experiment: Antifungal activity against Aspergillus fumigatus assessed as inhibition zone diameter […] by agar dilution method; type: functional; procedure, shortened: as §3
[14] = system: Trichophyton mentagrophytes; experiment: Antifungal activity against Trichophyton mentagrophytes after 48 hrs […]; type: functional
[15] = system: Trichophyton mentagrophytes; experiment: Antifungal activity against Trichophyton mentagrophytes assessed as inhibition zone diameter […] by agar dilution method; type: functional; procedure, shortened: as §3
Talaromyces marneffei [16] = experiment: Antifungal activity against Penicillium marneffei after 48 hrs […]; type: functional
Talaromyces marneffei [17] = experiment: Antifungal activity against Penicillium marneffei assessed as inhibition zone diameter […] by agar dilution method; type: functional; procedure, shortened: as §3
Streptococcus pyogenes [18] = experiment: Antibacterial activity against Streptococcus pyogenes assessed as inhibition zone diameter after 24 hrs by disc diffusion method

| SMILES | MIC (Staphylococcus aureus [1]) [µg/mL] | MIC (Escherichia coli) [µg/mL] | MIC (Pseudomonas aeruginosa [3]) [µg/mL] | MIC (Klebsiella pneumoniae [5]) [µg/mL] | MIC (Streptococcus pyogenes [7]) [µg/mL] | MIC (Candida albicans [8]) [µg/mL] | MIC (Aspergillus flavus [10]) [µg/mL] | MIC (Aspergillus fumigatus [12]) [µg/mL] | MIC [14] [µg/mL] | MIC (Talaromyces marneffei [16]) [µg/mL] | inhibition zone (IZ) (Staphylococcus aureus [2]) [mm] | inhibition zone (IZ) (Pseudomonas aeruginosa [4]) [mm] | inhibition zone (IZ) (Klebsiella pneumoniae [6]) [mm] | inhibition zone (IZ) (Candida albicans [9]) [mm] | inhibition zone (IZ) (Aspergillus flavus [11]) [mm] | inhibition zone (IZ) (Aspergillus fumigatus [13]) [mm] | inhibition zone (IZ) [15] [mm] | inhibition zone (IZ) (Talaromyces marneffei [17]) [mm] | inhibition zone (IZ) (Streptococcus pyogenes [18]) [mm] |
| --- | --- | --- | --- | --- | --- | --- | --- | --- | --- | --- | --- | --- | --- | --- | --- | --- | --- | --- | --- |
| Cc1ccc(NC2=Nn3c(nnc3-c3cc(F)c(Cl)cc3Cl)SC2)cc1 | 6.25 (≈ 15.3 µM) | 6.25 (≈ 15.3 µM) | 6.25 (≈ 15.3 µM) | 6.25 (≈ 15.3 µM) | 6.25 (≈ 15.3 µM) | 6.25 (≈ 15.3 µM) | 6.25 (≈ 15.3 µM) | 6.25 (≈ 15.3 µM) | 6.25 (≈ 15.3 µM) | 6.25 (≈ 15.3 µM) | 21 | 29 | 21 | 18 | 19 | 20 | 17 | 23 | 23 |
| Nn1c(SCC(=O)Nc2ccccc2C(F)(F)F)nnc1-c1cc(F)c(Cl)cc1Cl | 6.25 (≈ 13 µM) | 6.25 (≈ 13 µM) | 6.25 (≈ 13 µM) | 6.25 (≈ 13 µM) | 6.25 (≈ 13 µM) | 6.25 (≈ 13 µM) | 6.25 (≈ 13 µM) | 6.25 (≈ 13 µM) | 6.25 (≈ 13 µM) | 6.25 (≈ 13 µM) | 25 | 29 | 20 | 19 | 21 | 19 | 18 | 22 | 22 |
| Nn1c(SCC(=O)Nc2ccc(F)c(Cl)c2)nnc1-c1cc(F)c(Cl)cc1Cl | 6.25 (≈ 13.4 µM) | 6.25 (≈ 13.4 µM) | 6.25 (≈ 13.4 µM) | 6.25 (≈ 13.4 µM) | 6.25 (≈ 13.4 µM) | 12.5 (≈ 26.9 µM) | 25 (≈ 53.8 µM) | 12.5 (≈ 26.9 µM) | 12.5 (≈ 26.9 µM) | 6.25 (≈ 13.4 µM) | 24 | 31 | 20 | 15 | 8 | 16 | 11 | 20 | 23 |
| Cc1ccc(NC(=O)CSc2nnc(-c3cc(F)c(Cl)cc3Cl)n2N)c(C)c1 | 6.25 (≈ 14.2 µM) | 6.25 (≈ 14.2 µM) | 6.25 (≈ 14.2 µM) | 25 (≈ 56.8 µM) | 6.25 (≈ 14.2 µM) | 12.5 (≈ 28.4 µM) | 25 (≈ 56.8 µM) | 25 (≈ 56.8 µM) | 6.25 (≈ 14.2 µM) | 25 (≈ 56.8 µM) | 17 | 30 | 10 | 14 | 10 | 8 | 12 | 9 | 18 |
| Cc1cccc(NC(=O)CSc2nnc(-c3cc(F)c(Cl)cc3Cl)n2N)c1C | 6.25 (≈ 14.2 µM) | 12.5 (≈ 28.4 µM) | 12.5 (≈ 28.4 µM) | 12.5 (≈ 28.4 µM) | 6.25 (≈ 14.2 µM) | 6.25 (≈ 14.2 µM) | 12.5 (≈ 28.4 µM) | 6.25 (≈ 14.2 µM) | 6.25 (≈ 14.2 µM) | 12.5 (≈ 28.4 µM) | 20 | 20 | 17 | 18 | 15 | 20 | 16 | 15 | 24 |

Further compounds by falling MIC (Staphylococcus aureus [1]), results first:

| MIC (Staphylococcus aureus [1]) [µg/mL] | MIC (Escherichia coli) [µg/mL] | MIC (Pseudomonas aeruginosa [3]) [µg/mL] | MIC (Klebsiella pneumoniae [5]) [µg/mL] | MIC (Streptococcus pyogenes [7]) [µg/mL] | MIC (Candida albicans [8]) [µg/mL] | MIC (Aspergillus flavus [10]) [µg/mL] | MIC (Aspergillus fumigatus [12]) [µg/mL] | MIC [14] [µg/mL] | MIC (Talaromyces marneffei [16]) [µg/mL] | SMILES | inhibition zone (IZ) (Staphylococcus aureus [2]) [mm] | inhibition zone (IZ) (Pseudomonas aeruginosa [4]) [mm] | inhibition zone (IZ) (Klebsiella pneumoniae [6]) [mm] | inhibition zone (IZ) (Candida albicans [9]) [mm] | inhibition zone (IZ) (Aspergillus flavus [11]) [mm] | inhibition zone (IZ) (Aspergillus fumigatus [13]) [mm] | inhibition zone (IZ) [15] [mm] | inhibition zone (IZ) (Talaromyces marneffei [17]) [mm] | inhibition zone (IZ) (Streptococcus pyogenes [18]) [mm] |
| --- | --- | --- | --- | --- | --- | --- | --- | --- | --- | --- | --- | --- | --- | --- | --- | --- | --- | --- | --- |
| 6.25 (≈ 13 µM) | 12.5 (≈ 26 µM) | 12.5 (≈ 26 µM) | 6.25 (≈ 13 µM) | 6.25 (≈ 13 µM) | 12.5 (≈ 26 µM) | 6.25 (≈ 13 µM) | 12.5 (≈ 26 µM) | 25 (≈ 52 µM) | 12.5 (≈ 26 µM) | Nn1c(SCC(=O)Nc2c(Cl)cccc2Cl)nnc1-c1cc(F)c(Cl)cc1Cl | 18 | 23 | 21 | 12 | 17 | 15 | 10 | 13 | 19 |
| 6.25 (≈ 14.5 µM) | 6.25 (≈ 14.5 µM) | 6.25 (≈ 14.5 µM) | 6.25 (≈ 14.5 µM) | 6.25 (≈ 14.5 µM) | 6.25 (≈ 14.5 µM) | 6.25 (≈ 14.5 µM) | 6.25 (≈ 14.5 µM) | 6.25 (≈ 14.5 µM) | 6.25 (≈ 14.5 µM) | Nn1c(SCC(=O)Nc2ccc(F)cc2)nnc1-c1cc(F)c(Cl)cc1Cl | 23 | 30 | 21 | 19 | 21 | 19 | 17 | 24 | 22 |
| 6.25 (≈ 12.1 µM) | 6.25 (≈ 12.1 µM) | 6.25 (≈ 12.1 µM) | 6.25 (≈ 12.1 µM) | 6.25 (≈ 12.1 µM) | 6.25 (≈ 12.1 µM) | 6.25 (≈ 12.1 µM) | 6.25 (≈ 12.1 µM) | 6.25 (≈ 12.1 µM) | 6.25 (≈ 12.1 µM) | Nn1c(SCC(=O)Nc2cc(Cl)c(Cl)cc2Cl)nnc1-c1cc(F)c(Cl)cc1Cl | 22 | 30 | 21 | 20 | 25 | 21 | 19 | 23 | 25 |
